Tested on: Fibroblast
Experiment: Multiplex assay against human fibroblast
Format: toxicity, cell-based
Outline: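 On a CQ1 microscope at 37°C and 5% CO2, live cells were imaged after compound addition. They had been stained at seeding with Hoechst33342, BioTracker Green Microtubule Cytoskeleton Dye, MitoTracker Red and Annexin V Alexa Fluor 680. CellPathfinder machine-learning gating assigned cells to Hoechst high-intensity objects or normal cells, normal cells to healthy, pyknosed or fragmented nuclei, and pyknosed cells to mitotic or apoptotic. Tubulin, mitochondrial-mass and membrane-permeability phenotypes are per cents of healthy-nucleus cells.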

[1] = 12 h, 1 µM, compound concentration 1 uM, replicate 1
[2] = 12 h, 1 µM, compound concentration 1 uM, replicate 2
[3] = 12 h, 10 µM, compound concentration 10 uM, replicate 1
[4] = 12 h, 10 µM, compound concentration 10 uM, replicate 2
[5] = 24 h, 1 µM, compound concentration 1 uM, replicate 1
[6] = 24 h, 1 µM, compound concentration 1 uM, replicate 2
[7] = 24 h, 10 µM, compound concentration 10 uM, replicate 1
[8] = 24 h, 10 µM, compound concentration 10 uM, replicate 2
[9] = 48 h, 1 µM, compound concentration 1 uM, replicate 1
[10] = 48 h, 1 µM, compound concentration 1 uM, replicate 2
[11] = 48 h, 10 µM, compound concentration 10 uM, replicate 1
[12] = 48 h, 10 µM, compound concentration 10 uM, replicate 2

`S=C(NCCCc1c[nH]cn1)NCCCN(Cc1ccc(Cl)c(Cl)c1)c1ccc(Br)cn1` was tested, and the “Population Apoptotic (%)” value [1] was 40%, the “Population Fragmented Nuclei (%)” value [1] was 13% and the “Population Healthy Nuclei (%)” value [1] was 71%. The “Population Hoechst High Intensity Objects (%)” value [1] was 5%, the “Population Membrane Permeable-Phenotype (%)” value [1] was 1% and the “Population Mitochondria Different-Phenotype (%)” value [1] was 5%. For the same compound, the “Population Mitotic Cells (%)” value [1] was 60%, the “Population Normal (%)” value [1] was 94% and the “Population Pyknosed Nuclei (%)” value [1] was 14%. The “Population Tubulin-Different-Phenotype (%)” value [1] was 26%, the “Total Cell Count” value [1] was 142 and the “Population Apoptotic (%)” value [2] was 31%. The “Population Fragmented Nuclei (%)” value [2] was 30%, the “Population Healthy Nuclei (%)” value [2] was 50% and the “Population Hoechst High Intensity Objects (%)” value [2] was 4%. For the same compound, the “Population Membrane Permeable-Phenotype (%)” value [2] was 5%, the “Population Mitochondria Different-Phenotype (%)” value [2] was 6% and the “Population Mitotic Cells (%)” value [2] was 68%. For the same compound, the “Population Normal (%)” value [2] was 95%, the “Population Pyknosed Nuclei (%)” value [2] was 18% and the “Population Tubulin-Different-Phenotype (%)” value [2] was 37%. For the same compound, the “Total Cell Count” value [2] was 181, the “Population Apoptotic (%)” value [3] was 47% and the “Population Fragmented Nuclei (%)” value [3] was 27%. For the same compound, the “Population Healthy Nuclei (%)” value [3] was 56%, the “Population Hoechst High Intensity Objects (%)” value [3] was 3% and the “Population Membrane Permeable-Phenotype (%)” value [3] was 0%. The “Population Mitochondria Different-Phenotype (%)” value [3] was 15%, the “Population Mitotic Cells (%)” value [3] was 52% and the “Population Normal (%)” value [3] was 96%. For the same compound, the “Population Pyknosed Nuclei (%)” value [3] was 16%, the “Population Tubulin-Different-Phenotype (%)” value [3] was 89% and the “Total Cell Count” value [3] was 220. For the same compound, the “Population Apoptotic (%)” value [4] was 52%, the “Population Fragmented Nuclei (%)” value [4] was 34% and the “Population Healthy Nuclei (%)” value [4] was 53%. For the same compound, the “Population Hoechst High Intensity Objects (%)” value [4] was 5%, the “Population Mitochondria Different-Phenotype (%)” value [4] was 10% and the “Population Mitotic Cells (%)” value [4] was 47%. The “Population Normal (%)” value [4] was 94%, the “Population Pyknosed Nuclei (%)” value [4] was 12% and the “Total Cell Count” value [4] was 279. For the same compound, the “Population Apoptotic (%)” value [5] was 69%, the “Population Fragmented Nuclei (%)” value [5] was 15% and the “Population Healthy Nuclei (%)” value [5] was 74%. For the same compound, the “Population Hoechst High Intensity Objects (%)” value [5] was 4%, the “Population Membrane Permeable-Phenotype (%)” value [5] was 2% and the “Population Mitochondria Different-Phenotype (%)” value [5] was 2%. For the same compound, the “Population Mitotic Cells (%)” value [5] was 30%, the “Population Normal (%)” value [5] was 95% and the “Population Pyknosed Nuclei (%)” value [5] was 9%. For the same compound, the “Population Tubulin-Different-Phenotype (%)” value [5] was 28%, the “Total Cell Count” value [5] was 137 and the “Population Apoptotic (%)” value [6] was 23%. For the same compound, the “Population Fragmented Nuclei (%)” value [6] was 30%, the “Population Healthy Nuclei (%)” value [6] was 57% and the “Population Hoechst High Intensity Objects (%)” value [6] was 1%. For the same compound, the “Population Mitochondria Different-Phenotype (%)” value [6] was 6%, the “Population Mitotic Cells (%)” value [6] was 76% and the “Population Normal (%)” value [6] was 98%. The “Population Pyknosed Nuclei (%)” value [6] was 11%, the “Population Tubulin-Different-Phenotype (%)” value [6] was 42% and the “Total Cell Count” value [6] was 183. For the same compound, the “Population Apoptotic (%)” value [7] was 66%, the “Population Fragmented Nuclei (%)” value [7] was 22% and the “Population Healthy Nuclei (%)” value [7] was 61%. For the same compound, the “Population Hoechst High Intensity Objects (%)” value [7] was 1%, the “Population Membrane Permeable-Phenotype (%)” value [7] was 0% and the “Population Mitochondria Different-Phenotype (%)” value [7] was 19%. The “Population Mitotic Cells (%)” value [7] was 33%, the “Population Normal (%)” value [7] was 98% and the “Population Pyknosed Nuclei (%)” value [7] was 15%. For the same compound, the “Population Tubulin-Different-Phenotype (%)” value [7] was 93%, the “Total Cell Count” value [7] was 214 and the “Population Apoptotic (%)” value [8] was 61%. The “Population Fragmented Nuclei (%)” value [8] was 27%, the “Population Healthy Nuclei (%)” value [8] was 59% and the “Population Hoechst High Intensity Objects (%)” value [8] was 4%. For the same compound, the “Population Membrane Permeable-Phenotype (%)” value [8] was 2%, the “Population Mitochondria Different-Phenotype (%)” value [8] was 7% and the “Population Mitotic Cells (%)” value [8] was 38%. For the same compound, the “Population Normal (%)” value [8] was 95%, the “Population Pyknosed Nuclei (%)” value [8] was 13% and the “Population Tubulin-Different-Phenotype (%)” value [8] was 95%. For the same compound, the “Total Cell Count” value [8] was 248, the “Population Apoptotic (%)” value [9] was 75% and the “Population Fragmented Nuclei (%)” value [9] was 27%. The “Population Healthy Nuclei (%)” value [9] was 67%, the “Population Hoechst High Intensity Objects (%)” value [9] was 3% and the “Population Membrane Permeable-Phenotype (%)” value [9] was 0%. For the same compound, the “Population Mitochondria Different-Phenotype (%)” value [9] was 0%, the “Population Mitotic Cells (%)” value [9] was 25% and the “Population Normal (%)” value [9] was 96%. The “Population Pyknosed Nuclei (%)” value [9] was 5%, the “Population Tubulin-Different-Phenotype (%)” value [9] was 24% and the “Total Cell Count” value [9] was 156. For the same compound, the “Population Apoptotic (%)” value [10] was 35%, the “Population Fragmented Nuclei (%)” value [10] was 30% and the “Population Healthy Nuclei (%)” value [10] was 59%. For the same compound, the “Population Hoechst High Intensity Objects (%)” value [10] was 4%, the “Population Membrane Permeable-Phenotype (%)” value [10] was 5% and the “Population Mitochondria Different-Phenotype (%)” value [10] was 3%. For the same compound, the “Population Mitotic Cells (%)” value [10] was 64%, the “Population Normal (%)” value [10] was 95% and the “Population Pyknosed Nuclei (%)” value [10] was 10%. For the same compound, the “Population Tubulin-Different-Phenotype (%)” value [10] was 36%, the “Total Cell Count” value [10] was 178 and the “Population Apoptotic (%)” value [11] was 62%. The “Population Fragmented Nuclei (%)” value [11] was 27%, the “Population Healthy Nuclei (%)” value [11] was 59% and the “Population Hoechst High Intensity Objects (%)” value [11] was 6%. The “Population Membrane Permeable-Phenotype (%)” value [11] was 0%, the “Population Mitochondria Different-Phenotype (%)” value [11] was 7% and the “Population Mitotic Cells (%)” value [11] was 37%. For the same compound, the “Population Normal (%)” value [11] was 93%, the “Population Pyknosed Nuclei (%)” value [11] was 12% and the “Population Tubulin-Different-Phenotype (%)” value [11] was 91%. The “Total Cell Count” value [11] was 230, the “Population Apoptotic (%)” value [12] was 63% and the “Population Fragmented Nuclei (%)” value [12] was 31%. For the same compound, the “Population Healthy Nuclei (%)” value [12] was 60%, the “Population Hoechst High Intensity Objects (%)” value [12] was 5% and the “Population Mitochondria Different-Phenotype (%)” value [12] was 1%. The “Population Mitotic Cells (%)” value [12] was 36%, the “Population Normal (%)” value [12] was 94% and the “Population Pyknosed Nuclei (%)” value [12] was 7%. For the same compound, the “Population Tubulin-Different-Phenotype (%)” value [12] was 86% and the “Total Cell Count” value [12] was 293.

Source: ChEMBL document CHEMBL5058577, “EUbOPEN Chemogenomics Library 2 (Multiplex)” (2022)
